From BindingDB's records for doi:10.1021/jm050754u (Abbott Laboratories, 2006) come the findings set out here.

As usually defined, the EC50 is the concentration needed to bring the measured effect to its halfway point.

Experiment [1] can be described thus: Activity towards mouse FL5.12 cell line transfected with Bcl-XL in presence of gelatin.
The target in experiment [2] is Bcl-2-like protein 1 (Homo sapiens, UniProt Q07817). The experiment is described as follows: Activity towards mouse FL5.12 cell line transfected with Bcl-XL in presence of gelatin. A digest of the protocol: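 Bcl-XL-transfected murine FL5.12 (IL-3 dependent) grown in RPMI with 10% FBS and WEHI-3B conditioned medium as the IL-3 source. Switched to IL-3-depleted, FBS-free medium for 2 days. Then placed in gelatin assay medium (3.4 mg/mL bovine gelatin) or 3% FBS assay medium. Serial compound dilutions added for 24 h. Viability read by MTS or CellTiter-Glo; duplicate values per determination; EC50.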
Bcl-2-like protein 1, sequence (Q07817 whole entry): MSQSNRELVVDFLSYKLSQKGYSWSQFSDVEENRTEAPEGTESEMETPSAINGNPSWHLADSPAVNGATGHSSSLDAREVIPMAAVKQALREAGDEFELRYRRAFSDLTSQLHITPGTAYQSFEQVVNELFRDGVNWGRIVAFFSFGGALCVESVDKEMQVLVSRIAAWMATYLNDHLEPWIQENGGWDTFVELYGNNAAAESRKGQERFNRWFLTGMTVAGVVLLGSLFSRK

With `COc1cc(CCCN2CCOCC2)ccc1-c1ccc(C(=O)NS(=O)(=O)c2ccc(N[C@H](CCN(C)C)CSc3ccccc3)c([N+](=O)[O-])c2)cc1` [4-((R)-3-dimethylamino-1-phenylsulfanylmethylpropylamino)-N-[2'-methoxy-4'-(3-morpholin-4-ylpropyl)biphenyl-4-carbonyl]-3-nitrobenzenesulfonamide], the EC50 in experiment [1] was 399 nM.
The same measure, in the same setting: next, `COc1cc(CCCN2CCOCC2)ccc1-c1ccc(C(=O)NS(=O)(=O)c2ccc(N[C@H](CCCN(C)C)CSc3ccccc3)c([N+](=O)[O-])c2)cc1` [4-((R)-4-Dimethylamino-1-phenylsulfanylmethylbutylamino)-N-[2'-methoxy-4'-(3-morpholin-4-ylpropyl)biphenyl-4-carbonyl]-3-nitrobenzenesulfonamide]: 3010 nM; `CN(C)CCC[C@H](CSc1ccccc1)Nc1ccc(S(=O)(=O)NC(=O)c2ccc(N3CCC(C)(C)CC3)cc2)cc1[N+](=O)[O-]` [4-((R)-4-dimethylamino-1-phenylsulfanylmethylbutylamino)-N-[4-(4,4-dimethylpiperidin-1-yl)benzoyl]-3-nitrobenzenesulfonamide]: 2000 nM.
For the compound `COc1cc(CCCN2CCOCC2)ccc1-c1ccc(C(=O)NS(=O)(=O)c2ccc(N[C@H](CCCCN)CSc3ccccc3)c([N+](=O)[O-])c2)cc1` [4-((R)-5-amino-1-phenylsulfanylmethylpentylamino)-N-[2'-methoxy-4'-(3-morpholin-4-ylpropyl)biphenyl-4-carbonyl]-3-nitrobenzenesulfonamide], in experiment [2], the EC50 was determined as 3050 nM.
Regarding `CC1(C)CCN(c2ccc(C(=O)NS(=O)(=O)c3ccc(N[C@H](CCCCN)CSc4ccccc4)c([N+](=O)[O-])c3)cc2)CC1` [4-((R)-5-amino-1-phenylsulfanylmethylpentylamino)-N-[4-(4,4-dimethylpiperidin-1-yl)benzoyl]-3-nitrobenzenesulfonamide], the EC50 in experiment [1] amounted to 4130 nM.
On to `COc1cc(CCCN2CCOCC2)ccc1-c1ccc(C(=O)NS(=O)(=O)c2ccc(N[C@H](CCCCN(C)C)CSc3ccccc3)c([N+](=O)[O-])c2)cc1` [4-((R)-5-dimethylamino-1-phenylsulfanylmethylpentylamino)-N-[2'-methoxy-4'-(3-morpholin-4-ylpropyl)biphenyl-4-carbonyl]-3-nitrobenzenesulfonamide], for which, in experiment [1], the EC50 amounted to 1200 nM.
Still for that read-out and setting: next, `CN(C)CCCC[C@H](CSc1ccccc1)Nc1ccc(S(=O)(=O)NC(=O)c2ccc(N3CCC(C)(C)CC3)cc2)cc1[N+](=O)[O-]` [4-((R)-5-dimethylamino-1-phenylsulfanylmethylpentylamino)-N-[4-(4,4-dimethylpiperidin-1-yl)benzoyl]-3-nitrobenzenesulfonamide]: 1080 nM; `CN(C)CC[C@@H](CSc1ccccc1)Nc1ccc(S(=O)(=O)NC(=O)c2ccc(N3CCC(C)(C)CC3)cc2)cc1[N+](=O)[O-]` [4-((S)-3-dimethylamino-1-phenylsulfanylmethylpropylamino)--[4-(4,4-dimethylpiperidin-1-yl)benzoyl]-3-nitrobenzenesulfonamide]: 9500 nM; `COc1cc(CCCN2CCOCC2)ccc1-c1ccc(C(=O)NS(=O)(=O)c2ccc(N[C@@H](CCN(C)C)CSc3ccccc3)c([N+](=O)[O-])c2)cc1` [4-((S)-3-dimethylamino-1-phenylsulfanylmethylpropylamino)-N-[2'-methoxy-4'-(3-morpholin-4-ylpropyl)biphenyl-4-carbonyl]-3-nitrobenzenesulfonamide]: 32500 nM.
Regarding `COc1cc(CCCN2CCOCC2)ccc1-c1ccc(C(=O)NS(=O)(=O)c2ccc(N[C@@H](CSc3ccccc3)CC(=O)N(C)C)c([N+](=O)[O-])c2)cc1` [(R)-3-(4-{[2'-methoxy-4'-(3-morpholin-4-ylpropyl)biphenyl-4-carbonyl]sulfamoyl}-2-nitrophenylamino)-N,N-dimethyl-4-phenylsulfanylbutyramide], the EC50 in experiment [1] worked out at 1280 nM.
As to `CN(C)C(=O)C[C@H](CSc1ccccc1)Nc1ccc(S(=O)(=O)NC(=O)c2ccc(N3CCC(C)(C)CC3)cc2)cc1[N+](=O)[O-]` [(R)-3-{4-[4-(4,4-dimethylpiperidin-1-yl)benzoylsulfamoyl]-2-nitrophenylamino}-N,N-dimethyl-4-phenylsulfanylbutyramide], in experiment [1], the EC50 came out at 2140 nM.
Same read-out and setting: next, `COc1cc(CCCN2CCOCC2)ccc1-c1ccc(C(=O)NS(=O)(=O)c2ccc(N[C@H](CCN3CCOCC3)CSc3ccccc3)c([N+](=O)[O-])c2)cc1` [N-[2'-methoxy-4'-(3-morpholin-4-ylpropyl)biphenyl-4-carbonyl]-4-((R)-3-morpholin-4-yl-1-phenylsulfanylmethylpropylamino)-3-nitrobenzenesulfonamide]: 382 nM; `CC1(C)CCN(c2ccc(C(=O)NS(=O)(=O)c3ccc(N[C@H](CCN4CCOCC4)CSc4ccccc4)c([N+](=O)[O-])c3)cc2)CC1` [N-[4-(4,4-dimethylpiperidin-1-yl)benzoyl]-4-((R)-3-morpholin-4-yl-1-phenylsulfanylmethylpropylamino)-3-nitrobenzenesulfonamide]: 368 nM; `CC1(C)CCN(c2ccc(C(=O)NS(=O)(=O)c3ccc(N[C@@H](CCN4CCOCC4)CSc4ccccc4)c([N+](=O)[O-])c3)cc2)CC1` [N-[4-(4,4-dimethylpiperidin-1-yl)benzoyl]-4-((S)-3-morpholin-4-yl-1-phenylsulfanylmethylpropylamino)-3-nitrobenzenesulfonamide]: 4200 nM.
